ChEMBL document CHEMBL4007382 (Eur J Med Chem, 2017)

Columns and labels:
Acetylcholinesterase [1] = molecular target: Acetylcholinesterase (Electrophorus electricus, UniProt O42275); assay: Inhibition of electric eel AChE using S-acetylthiocholine iodide as substrate preincubated for 60 mins followed by substrate addition measured after 5 mins by Ellman's method
Acetylcholinesterase [2] = molecular target: Acetylcholinesterase (Homo sapiens, UniProt P22303); assay: Inhibition of human erythrocytes AChE using S-acetylthiocholine iodide as substrate preincubated for 60 mins followed by substrate addition measured after 5 mins by Ellman's method
Cholinesterase [3] = molecular target: T1, Cholinesterase (Equus caballus, UniProt P81908); assay: Inhibition of equine serum BuChE using S-butyrylthiocholine iodide as substrate preincubated for 60 mins followed by substrate addition measured after 5 mins by Ellman's method
How it was run: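 Equine serum BChE (0.1 U/mL) in 100 mM sodium phosphate, pH 8, was preincubated at 37°C for 60 min with seven inhibitor concentrations (top 1×10^-5 M; stocks in acetonitrile:water 1:9). Added mix contained BTCh 2.5 mM and DTNB 3.4 mM. A412 was read for 5 min at 37°C, with enzyme-free blank subtracted. Triplicates.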

Cholinesterase [4] = molecular target: T1, Cholinesterase; assay: Irreversible inhibition of equine serum BuChE assessed as second order carbamylation rate constant using S-butyrylthiocholine iodide as substrate preincubated up to 45 mins followed by substrate addition measured after 5 mins
How it was run: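 Equine BChE, pH 8, 37°C, was preincubated for 1, 2, 4, 8, 15, 30 and 45 min with inhibitor at 1×10^-7 to 5×10^-6 M (seven levels). Residual activity was read by Ellman with BTCh and normalised to a water control at each time. kobs came from a one-phase exponential decay fit; k_I1 came from the linear kobs versus concentration relation.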

Cholinesterase [5] = molecular target: Cholinesterase (Homo sapiens, UniProt P06276); assay: Irreversible inhibition of human plasma BuChE assessed as second order carbamylation rate constant using S-butyrylthiocholine iodide as substrate preincubated up to 45 mins followed by substrate addition measured after 5 mins
How it was run: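 Diluted human plasma BChE was preincubated for 1–45 min with inhibitor at 5×10^-9, 1×10^-8, 2.5×10^-8 and 5×10^-8 M. Residual Ellman activity with BTCh at pH 8 was normalised to a water control. kobs came from a one-phase exponential fit; k_I1 came from the slope of kobs versus concentration.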

Mus musculus [6] = assay: Cardiotoxicity in Kunming mouse assessed as change in heart rate at 20 mg/kg, ip measured after 1 mins by electrocardiogram (reference value: -4.04 +/- 7.52); assay type: toxicity, organism-based; conditions: in vivo
Mus musculus [7] = assay: Cardiotoxicity in Kunming mouse assessed as change in heart rate at 20 mg/kg, ip measured after 2 mins by electrocardiogram (reference value: -16.36 +/- 11.14); assay type: toxicity, organism-based; conditions: in vivo
Mus musculus [8] = assay: Cardiotoxicity in Kunming mouse assessed as change in heart rate at 20 mg/kg, ip measured after 4 mins by electrocardiogram (reference value: -13.79 +/- 13.4); assay type: toxicity, organism-based; conditions: in vivo
Mus musculus [9] = assay: Cardiotoxicity in Kunming mouse assessed as change in heart rate at 20 mg/kg, ip measured after 5 mins by electrocardiogram (reference value: -14.06 +/- 24.25); assay type: toxicity, organism-based; conditions: in vivo
Mus musculus [10] = assay: Cardiotoxicity in Kunming mouse assessed as change in heart rate at 20 mg/kg, ip measured after 6 mins by electrocardiogram (reference value: -19.47 +/- 22.55); assay type: toxicity, organism-based; conditions: in vivo, 0.1 h
Mus musculus [11] = assay: Cardiotoxicity in Kunming mouse assessed as change in heart rate at 20 mg/kg, ip measured after 7 mins by electrocardiogram (reference value: -25.9 +/- 22.08); assay type: toxicity, organism-based; conditions: in vivo
Mus musculus [12] = assay: Cardiotoxicity in Kunming mouse assessed as change in heart rate at 20 mg/kg, ip measured after 9 mins by electrocardiogram (reference value: -31.96 +/- 17.01); assay type: toxicity, organism-based; conditions: in vivo, 0.15 h
Mus musculus [13] = assay: Cardiotoxicity in Kunming mouse assessed as change in heart rate at 20 mg/kg, ip measured after 11 mins by electrocardiogram (reference value: -35.4 +/- 11.4); assay type: toxicity, organism-based; conditions: in vivo
Mus musculus [14] = assay: Cardiotoxicity in Kunming mouse assessed as change in heart rate at 20 mg/kg, ip measured after 13 mins by electrocardiogram (reference value: -37.85 +/- 14.54); assay type: toxicity, organism-based; conditions: in vivo
Mus musculus [15] = assay: Cardiotoxicity in Kunming mouse assessed as change in heart rate at 20 mg/kg, ip measured after 14 mins by electrocardiogram (reference value: -38.12 +/- 19.53); assay type: toxicity, organism-based; conditions: in vivo
Mus musculus [16] = assay: Cardiotoxicity in Kunming mouse assessed as change in heart rate at 20 mg/kg, ip measured after 16 mins by electrocardiogram (reference value: -38.67 +/- 10.18); assay type: toxicity, organism-based; conditions: in vivo
Mus musculus [17] = assay: Cardiotoxicity in Kunming mouse assessed as change in heart rate at 20 mg/kg, ip measured after 17 mins by electrocardiogram (reference value: -38.32 +/- 10.76); assay type: toxicity, organism-based; conditions: in vivo
Mus musculus [18] = assay: Cardiotoxicity in Kunming mouse assessed as change in heart rate at 20 mg/kg, ip measured after 18 mins by electrocardiogram (reference value: -37.61 +/- 15); assay type: toxicity, organism-based; conditions: in vivo, 0.3 h
Mus musculus [19] = assay: Cardiotoxicity in Kunming mouse assessed as change in heart rate at 20 mg/kg, ip measured after 20 mins by electrocardiogram (reference value: -40.16 +/- 13.12); assay type: toxicity, organism-based; conditions: in vivo
Mus musculus [20] = assay: Cardiotoxicity in Kunming mouse assessed as change in heart rate at 20 mg/kg, ip measured after 22 mins by electrocardiogram (reference value: -41.94 +/- 12.51); assay type: toxicity, organism-based; conditions: in vivo
Mus musculus [21] = assay: Cardiotoxicity in Kunming mouse assessed as change in heart rate at 20 mg/kg, ip measured after 23 mins by electrocardiogram (reference value: -44.9 +/- 14.57); assay type: toxicity, organism-based; conditions: in vivo
Mus musculus [22] = assay: Cardiotoxicity in Kunming mouse assessed as change in heart rate at 20 mg/kg, ip measured after 24 mins by electrocardiogram (reference value: -44.48 +/- 12.38); assay type: toxicity, organism-based; conditions: in vivo, 0.4 h
Mus musculus [23] = assay: Cardiotoxicity in Kunming mouse assessed as change in heart rate at 20 mg/kg, ip measured after 25 mins by electrocardiogram (reference value: -43.17 +/- 15.26); assay type: toxicity, organism-based; conditions: in vivo
Mus musculus [24] = assay: Cardiotoxicity in Kunming mouse assessed as change in heart rate at 20 mg/kg, ip measured after 27 mins by electrocardiogram (reference value: -44.4 +/- 23.19); assay type: toxicity, organism-based; conditions: in vivo, 0.45 h
Mus musculus [25] = assay: Cardiotoxicity in Kunming mouse assessed as change in heart rate at 20 mg/kg, ip measured after 29 mins by electrocardiogram (reference value: -47.2 +/- 24.77); assay type: toxicity, organism-based; conditions: in vivo
Mus musculus [26] = assay: Cardiotoxicity in Kunming mouse assessed as change in heart rate at 20 mg/kg, ip measured after 30 mins by electrocardiogram (reference value: -43.78 +/- 22.71); assay type: toxicity, organism-based; conditions: in vivo, 0.5 h
Mus musculus [27] = assay: Cardiotoxicity in Kunming mouse assessed as change in heart rate at 20 mg/kg, ip measured after 31 mins by electrocardiogram (reference value: -42.8 +/- 29.79); assay type: toxicity, organism-based; conditions: in vivo
Mus musculus [28] = assay: Cardiotoxicity in Kunming mouse assessed as change in heart rate at 20 mg/kg, ip measured after 34 mins by electrocardiogram (reference value: -35 +/- 23.88); assay type: toxicity, organism-based; conditions: in vivo
Mus musculus [29] = assay: Cardiotoxicity in Kunming mouse assessed as change in heart rate at 20 mg/kg, ip measured after 36 mins by electrocardiogram (reference value: -32.32 +/- 25.52); assay type: toxicity, organism-based; conditions: in vivo, 0.6 h

T1 sequence (P81908 whole entry): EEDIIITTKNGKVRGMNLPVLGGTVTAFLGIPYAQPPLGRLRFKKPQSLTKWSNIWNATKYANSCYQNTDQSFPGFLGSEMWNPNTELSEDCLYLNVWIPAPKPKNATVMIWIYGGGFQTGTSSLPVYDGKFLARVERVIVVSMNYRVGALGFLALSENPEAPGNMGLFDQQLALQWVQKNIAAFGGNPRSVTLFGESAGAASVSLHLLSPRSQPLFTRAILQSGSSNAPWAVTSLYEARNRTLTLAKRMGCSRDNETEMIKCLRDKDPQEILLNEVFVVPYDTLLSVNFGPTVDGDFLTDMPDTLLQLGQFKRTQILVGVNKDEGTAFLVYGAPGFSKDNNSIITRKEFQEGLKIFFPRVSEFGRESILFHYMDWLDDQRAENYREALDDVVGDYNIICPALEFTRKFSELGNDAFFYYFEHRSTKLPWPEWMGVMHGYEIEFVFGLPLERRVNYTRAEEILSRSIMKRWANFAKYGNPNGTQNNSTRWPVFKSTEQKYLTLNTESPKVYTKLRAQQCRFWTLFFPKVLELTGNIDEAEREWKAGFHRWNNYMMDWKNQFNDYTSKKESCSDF
Sequence of Acetylcholinesterase (Electrophorus electricus, UniProt O42275) (O42275 whole entry): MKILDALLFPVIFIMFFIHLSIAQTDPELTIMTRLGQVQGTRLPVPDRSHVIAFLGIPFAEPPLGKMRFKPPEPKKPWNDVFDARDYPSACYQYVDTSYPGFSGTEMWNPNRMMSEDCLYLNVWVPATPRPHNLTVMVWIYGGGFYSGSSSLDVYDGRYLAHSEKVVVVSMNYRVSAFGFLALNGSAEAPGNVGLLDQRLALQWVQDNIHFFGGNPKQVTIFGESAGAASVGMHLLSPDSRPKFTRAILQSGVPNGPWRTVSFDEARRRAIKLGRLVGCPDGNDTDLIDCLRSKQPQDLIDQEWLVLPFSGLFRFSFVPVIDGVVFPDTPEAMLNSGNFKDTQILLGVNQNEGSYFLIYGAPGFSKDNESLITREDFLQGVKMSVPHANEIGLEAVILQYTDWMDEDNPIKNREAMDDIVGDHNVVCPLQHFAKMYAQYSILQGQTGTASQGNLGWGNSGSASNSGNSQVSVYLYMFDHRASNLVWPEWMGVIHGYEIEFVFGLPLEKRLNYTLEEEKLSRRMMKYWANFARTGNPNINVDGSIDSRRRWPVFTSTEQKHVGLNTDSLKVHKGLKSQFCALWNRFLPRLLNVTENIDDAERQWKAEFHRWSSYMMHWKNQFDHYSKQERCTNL
Sequence of Cholinesterase (Homo sapiens, UniProt P06276) (P06276 whole entry): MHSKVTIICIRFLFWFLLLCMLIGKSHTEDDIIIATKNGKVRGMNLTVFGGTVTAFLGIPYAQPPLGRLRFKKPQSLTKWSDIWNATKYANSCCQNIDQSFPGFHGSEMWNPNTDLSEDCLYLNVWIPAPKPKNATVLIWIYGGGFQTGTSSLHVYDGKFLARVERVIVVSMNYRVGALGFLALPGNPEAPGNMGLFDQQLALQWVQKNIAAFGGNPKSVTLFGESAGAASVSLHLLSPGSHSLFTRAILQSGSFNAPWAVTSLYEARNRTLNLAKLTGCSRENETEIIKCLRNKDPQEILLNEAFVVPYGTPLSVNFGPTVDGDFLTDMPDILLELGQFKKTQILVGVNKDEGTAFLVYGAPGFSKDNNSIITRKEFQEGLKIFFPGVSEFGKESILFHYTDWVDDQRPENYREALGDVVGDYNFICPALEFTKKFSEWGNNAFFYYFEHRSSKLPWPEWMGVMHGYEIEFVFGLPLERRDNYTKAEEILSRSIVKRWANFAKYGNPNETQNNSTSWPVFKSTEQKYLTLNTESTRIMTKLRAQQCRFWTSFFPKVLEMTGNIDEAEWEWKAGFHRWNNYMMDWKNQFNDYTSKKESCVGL
Sequence of Acetylcholinesterase (Homo sapiens, UniProt P22303) (P22303 whole entry): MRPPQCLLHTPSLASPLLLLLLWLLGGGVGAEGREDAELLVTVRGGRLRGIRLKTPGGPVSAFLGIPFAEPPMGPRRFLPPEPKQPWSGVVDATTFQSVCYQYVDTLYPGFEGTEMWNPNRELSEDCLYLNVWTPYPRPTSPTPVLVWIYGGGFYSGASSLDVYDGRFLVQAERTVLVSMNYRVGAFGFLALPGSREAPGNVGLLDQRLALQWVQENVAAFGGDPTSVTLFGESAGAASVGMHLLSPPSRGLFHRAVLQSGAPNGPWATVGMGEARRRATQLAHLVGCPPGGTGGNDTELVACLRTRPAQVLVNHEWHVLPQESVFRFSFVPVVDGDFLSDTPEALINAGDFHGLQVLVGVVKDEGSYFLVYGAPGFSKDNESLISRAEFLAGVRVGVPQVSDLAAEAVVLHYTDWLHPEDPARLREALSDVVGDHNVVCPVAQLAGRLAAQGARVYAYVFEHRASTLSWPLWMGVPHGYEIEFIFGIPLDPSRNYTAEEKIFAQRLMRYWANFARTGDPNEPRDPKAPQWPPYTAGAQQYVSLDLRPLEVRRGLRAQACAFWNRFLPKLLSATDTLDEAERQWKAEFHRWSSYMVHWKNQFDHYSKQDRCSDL

| Compound | IC50 (Acetylcholinesterase [1]) [µM] | IC50 (Acetylcholinesterase [2]) [µM] | IC50 (Cholinesterase [3]) [µM] | Ki (Cholinesterase [4]) [×10⁵ /M/min] | Ki (Cholinesterase [5]) [×10⁵ /M/min] | Activity (Mus musculus [6]) [bpm] | Activity (Mus musculus [7]) [bpm] | Activity (Mus musculus [8]) [bpm] | Activity (Mus musculus [9]) [bpm] | Activity (Mus musculus [10]) [bpm] | Activity (Mus musculus [11]) [bpm] | Activity (Mus musculus [12]) [bpm] | Activity (Mus musculus [13]) [bpm] | Activity (Mus musculus [14]) [bpm] | Activity (Mus musculus [15]) [bpm] | Activity (Mus musculus [16]) [bpm] | Activity (Mus musculus [17]) [bpm] | Activity (Mus musculus [18]) [bpm] | Activity (Mus musculus [19]) [bpm] | Activity (Mus musculus [20]) [bpm] | also measured |
| --- | --- | --- | --- | --- | --- | --- | --- | --- | --- | --- | --- | --- | --- | --- | --- | --- | --- | --- | --- | --- | --- |
| CN(C)C(=O)Oc1cc(OC(=O)N(C)C)cc(C(O)CNC(C)(C)C)c1 (configuration not stated) [BAMBUTEROL] | > 100 | > 10 | 0.119 | 1.44 | 77.7 | -2.81 | -2.66 | 3.77 | 17.67 | 16.63 | 16.59 | 0.55 | 5.19 | 15.31 | 39.93 | 57.32 | 45.59 | 32.35 | 34.4 | 48.65 | Activity (Mus musculus [21]): 48.77 bpm; Activity (Mus musculus [22]): 29.39 bpm; Activity (Mus musculus [23]): 30.43 bpm; Activity (Mus musculus [24]): -1.54 bpm; Activity (Mus musculus [25]): -23.87 bpm; Activity (Mus musculus [26]): -20.41 bpm; Activity (Mus musculus [27]): -13.49 bpm; Activity (Mus musculus [28]): -6.04 bpm; Activity (Mus musculus [29]): -26.54 bpm |
| CCN(C)C(=O)Oc1cc(OC(=O)N(C)CC)cc(C(O)CNC(C)(C)CC)c1.Cl (configuration not stated) | > 100 | > 10 | 0.116 | 1.49 | 73.3 | -0.1 | -1.28 | 2.55 | 0.25 | -1.48 | -3.03 | -5.8 | -8.17 | -3.93 | -4.15 | 3.92 | 4.98 | 5.47 | 0.13 | 0.05 | Activity (Mus musculus [21]): 0.52 bpm; Activity (Mus musculus [22]): 3.13 bpm; Activity (Mus musculus [23]): -0.22 bpm; Activity (Mus musculus [24]): -4.43 bpm; Activity (Mus musculus [25]): -5.1 bpm; Activity (Mus musculus [26]): -1.5 bpm; Activity (Mus musculus [27]): 1.28 bpm; Activity (Mus musculus [28]): -5.5 bpm; Activity (Mus musculus [29]): -25.47 bpm |
| CCC(C)(C)NCC(O)c1cc(OC(=O)N(C)C)cc(OC(=O)N(C)C)c1.Cl (configuration not stated) | > 100 | > 10 | 0.126 | 1.42 | 60 | -18.58 | -21.23 | -26.67 | -28.9 | -31.29 | -33.53 | -34.87 | -42.6 | -43.71 | -51.28 | -42.02 | -40.25 | -38.45 | -40.62 | -41.75 | Activity (Mus musculus [21]): -41.98 bpm; Activity (Mus musculus [22]): -42.92 bpm; Activity (Mus musculus [23]): -44.42 bpm; Activity (Mus musculus [24]): -32.47 bpm; Activity (Mus musculus [25]): -37.74 bpm; Activity (Mus musculus [26]): -36.5 bpm; Activity (Mus musculus [27]): -37.65 bpm; Activity (Mus musculus [28]): -37.47 bpm; Activity (Mus musculus [29]): -36.32 bpm |
